What was measured:
[1] = system: Liver microsomes; experiment: Intrinsic clearance in rat liver microsomes; type: ADME, Microsome
[2] = system: Liver microsomes; experiment: Intrinsic clearance in human liver microsomes; type: ADME, Microsome
[3] = system: Liver microsomes; experiment: Metabolic stability in human liver microsomes by glutathione trapping assay; type: ADME, Microsome
[4] = Half life in rat at 3 umol/kg, iv; type: ADME, organism-based; conditions: in vivo
How it was run: (§1)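 Fasted male Sprague-Dawley rats given a single intravenous dose of 3 μmol/kg. Three animals per administration per compound; plasma PK parameters derived.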

[5] = system: Rattus norvegicus; experiment: Dose normalized AUC in rat at 3 umol/kg, iv; type: ADME, organism-based; conditions: in vivo; how it was run: as §1
[6] = system: Rattus norvegicus; experiment: Dose normalised AUC in rat at 10 umol/kg, po; type: ADME, organism-based; conditions: in vivo
How it was run: (§2)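 Fasted male Sprague-Dawley rats dosed per orally at 10 µmol/kg. Three animals per administration per compound; plasma exposure and PK parameters derived.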

[7] = Cmax in rat at 10 umol/kg, po; type: ADME, organism-based; design: dose 10 umol/kg, route oral; conditions: in vivo; how it was run: as §2
[8] = Tmax in rat at 10 umol/kg, po; type: ADME, organism-based; conditions: in vivo; how it was run: as §2
[9] = Volume of distribution at steady state in rat at 3 umol/kg, iv; type: ADME, organism-based; conditions: in vivo, read-out: Vdss; how it was run: as §1
[10] = Oral bioavailability in rat in presence of 1-aminobenzotriazole; conditions: in vivo
[11] = Clearance in rat at 3 umol/kg, iv; type: ADME, organism-based; conditions: in vivo; how it was run: as §1
[12] = Oral bioavailability in rat at 10 umol/kg; type: ADME, organism-based; conditions: in vivo; how it was run: as §2
[13] = Half life in rat at 10 umol/kg, po; type: ADME, organism-based; conditions: in vivo; how it was run: as §2

| SMILES | CLH [1] | CLH [2] | Stability [3] | other results |
| --- | --- | --- | --- | --- |
| Cc1ncc(-c2ccccc2CCNC(=O)c2ccc(OCCOCC(F)(F)F)nc2)cn1 | < 10 µL/min/µg | 23 µL/min/µg | – | – |
| Cc1ncc(-c2ccccc2CCNC(=O)c2ccc(COCC(F)(F)F)nc2)cn1 | < 10 µL/min/µg | < 10 µL/min/µg | Unstable | – |
| Cc1cnc(-c2c(F)ccc(F)c2CCNC(=O)c2ccc(COCC(F)(F)F)nc2)cn1 | < 10 µL/min/µg | 21 µL/min/µg | Stable | half-life [4]: 5.9 h; AUC/dose [5]: 0.68 kg·h/L; AUC/dose [6]: 0.05 kg·h/L; Cmax [7]: 250 nM; Tmax [8]: 0.5 h; Vd [9]: 1.74 L/kg; bioavailability [10]: 40%; clearance [11]: 24.6 mL/min/kg; bioavailability [12]: 7%; half-life [13]: 2.3 h |
| Cc1ncc(-c2ccccc2CCNC(=O)c2ccc(CNCCC(F)(F)F)nc2)cn1 | < 10 µL/min/µg | 15 µL/min/µg | – | – |
| COc1cnc(-c2cccc(F)c2C(F)(F)CNC(=O)c2ccc(COCC(F)(F)F)nc2)cn1 | 24 µL/min/µg | < 10 µL/min/µg | Stable | – |
| COc1cnc(-c2c(OC)ccc(F)c2CCNC(=O)c2ccc(COCC(F)(F)F)nc2)cn1 | 67 µL/min/µg | 46 µL/min/µg | – | – |
| O=C(NCCc1ccccc1-c1ccc(CO)nc1)c1ccc(OCCC(F)(F)F)nc1 | 130 µL/min/µg | 10 µL/min/µg | – | – |
| COc1cnc(-c2c(F)ccc(F)c2CCNC(=O)c2ccc(COCC(F)(F)F)nc2)cn1 | 45 µL/min/µg | 44 µL/min/µg | Stable | half-life [4]: 0.9 h; AUC/dose [5]: 1.3 kg·h/L; AUC/dose [6]: 0.06 kg·h/L; Cmax [7]: 160 nM; Tmax [8]: 0.67 h; Vd [9]: 0.85 L/kg; clearance [11]: 13 mL/min/kg; bioavailability [12]: 5%; half-life [13]: 3 h |
| O=C(NCCc1ccccc1-c1cccnc1)c1ccc(OCCC(F)(F)F)nc1 | > 500 µL/min/µg | 160 µL/min/µg | Unstable | – |
| O=C(NCCc1ccccc1-c1cnc(OC(F)F)cn1)c1ccc(OCCC(F)(F)F)nc1 | 270 µL/min/µg | 210 µL/min/µg | – | – |
| COc1ncc(-c2cc(C)cnc2CCNC(=O)c2ccc(COCC(F)(F)F)nc2)cn1 | < 10 µL/min/µg | < 10 µL/min/µg | – | – |
| COc1ncc(-c2ccccc2C(F)(F)CNC(=O)c2ccc(COCC(F)(F)F)nc2)cn1 | 13 µL/min/µg | < 10 µL/min/µg | Stable | half-life [4]: 2 h; AUC/dose [5]: 0.71 kg·h/L; AUC/dose [6]: 0.24 kg·h/L; Cmax [7]: 840 nM; Tmax [8]: 0.75 h; Vd [9]: 1.4 L/kg; clearance [11]: 23 mL/min/kg; bioavailability [12]: 34%; half-life [13]: 2.4 h |
| Cc1ncc(-c2ccccc2CCNC(=O)c2ccc(C(=O)NCCCC(F)(F)F)nc2)cn1 | < 10 µL/min/µg | 11 µL/min/µg | Unstable | – |
| COc1cnc(-c2ccc(Cl)cc2CCNC(=O)c2ccc(COCC(F)(F)F)nc2)cn1 | – | 72 µL/min/µg | – | – |
| COc1cnc(-c2ccccc2C(F)(F)CNC(=O)c2ccc(COCC(F)(F)F)nc2)cn1 | 16 µL/min/µg | < 10 µL/min/µg | Stable | half-life [4]: 1.2 h; AUC/dose [5]: 1.5 kg·h/L; AUC/dose [6]: 0.41 kg·h/L; Cmax [7]: 1400 nM; Tmax [8]: 0.33 h; Vd [9]: 0.72 L/kg; clearance [11]: 11 mL/min/kg; bioavailability [12]: 27%; half-life [13]: 2.8 h |
| COc1cnc(-c2c(C)ccc(F)c2CCNC(=O)c2ccc(COCC(F)(F)F)nc2)cn1 | 88 µL/min/µg | 61 µL/min/µg | Unstable | half-life [4]: 0.9 h; AUC/dose [5]: 0.91 kg·h/L; AUC/dose [6]: 0.03 kg·h/L; Cmax [7]: 530 nM; Tmax [8]: 1.5 h; Vd [9]: 1.5 L/kg; clearance [11]: 19 mL/min/kg; bioavailability [12]: 4%; half-life [13]: 3.6 h |

The next lines start with results.

| CLH [1] | CLH [2] | Stability [3] | SMILES | other results |
| --- | --- | --- | --- | --- |
| 230 µL/min/µg | 100 µL/min/µg | – | COc1ncc(-c2c(C)ccc(F)c2CCNC(=O)c2ccc(OCCC(F)(F)F)nc2)cn1 | – |
| 129 µL/min/µg | 124 µL/min/µg | Unstable | COc1cnc(-c2ccccc2CCNC(=O)c2ccc(OCCC(F)(F)F)nc2)cn1 | – |
| < 10 µL/min/µg | 17 µL/min/µg | Unstable | COc1ncc(-c2cccc(Cl)c2CCNC(=O)c2ccc(OCCC(F)(F)F)nc2)cn1 | – |
| > 500 µL/min/µg | 11 µL/min/µg | Unstable | Cc1ncc(-c2ccccc2CCNC(=O)c2ccc(OCCC(F)(F)F)nc2)cn1 | – |
| < 10 µL/min/µg | < 10 µL/min/µg | Stable | COc1ncc(-c2cccnc2CCNC(=O)c2ccc(OCCC(F)(F)F)nc2)cn1 | – |
| 190 µL/min/µg | < 10 µL/min/µg | – | COc1ncc(-c2cccc(OC(F)F)c2CCNC(=O)c2ccc(OCCC(F)(F)F)nc2)cn1 | – |
| 17 µL/min/µg | 45 µL/min/µg | – | COc1ncc(-c2cccc(OC)c2CCNC(=O)c2ccc(OCCC(F)(F)F)nc2)cn1 | – |
| 32 µL/min/µg | 65 µL/min/µg | Stable | COc1ncc(-c2cccc(C)c2CCNC(=O)c2ccc(OCCC(F)(F)F)nc2)cn1 | half-life [4]: 0.98 h; AUC/dose [5]: 0.33 kg·h/L; AUC/dose [6]: 0.002 kg·h/L; Cmax [7]: 20 nM; Tmax [8]: 0.25 h; Vd [9]: 2.4 L/kg; clearance [11]: 50 mL/min/kg; bioavailability [12]: 0.6%; half-life [13]: 2.4 h |
| < 10 µL/min/µg | < 10 µL/min/µg | – | COc1ncc(-c2cccnc2C(F)(F)CNC(=O)c2ccc(OCCC(F)(F)F)nc2)cn1 | – |
| 35 µL/min/µg | 74 µL/min/µg | Stable | COc1ncc(-c2c(C)ccc(F)c2CCNC(=O)c2ccc(OCC(F)(F)F)nc2)cn1 | – |
| 150 µL/min/µg | 40 µL/min/µg | – | COc1ccc(CCNC(=O)c2ccc(OCCC(F)(F)F)nc2)c(-c2cnc(OC)nc2)c1 | – |
| < 10 µL/min/µg | < 10 µL/min/µg | – | COc1ncc(-c2cccnc2C(C)CNC(=O)c2ccc(OCCC(F)(F)F)nc2)cn1 (stereo unspecified) | – |
| 24 µL/min/µg | < 10 µL/min/µg | Stable | COc1ncc(-c2cccc(C#N)c2CCNC(=O)c2ccc(OCCC(F)(F)F)nc2)cn1 | – |
| 13 µL/min/µg | < 10 µL/min/µg | Unstable | COc1ncc(-c2cccc(F)c2CCNC(=O)c2ccc(OCCC(F)(F)F)nc2)cn1 | – |
| – | – | Stable | COc1ncc(-c2cccc3c2C[C@H](NC(=O)c2ccc(OCCC(F)(F)F)nc2)CO3)cn1 | half-life [4]: 6.4 h; AUC/dose [5]: 1.2 kg·h/L; AUC/dose [6]: 0.32 kg·h/L; Cmax [7]: 230 nM; Tmax [8]: 4.8 h; Vd [9]: 7.2 L/kg; clearance [11]: 14 mL/min/kg; bioavailability [12]: 26%; half-life [13]: 7.6 h |
| > 500 µL/min/µg | 17 µL/min/µg | – | COc1ncc(-c2ccccc2CCNC(=O)c2ccc(OCCC(F)(F)F)nc2)cn1 | – |
| < 10 µL/min/µg | < 10 µL/min/µg | Stable | COc1ncc(-c2ccc(C)nc2CCNC(=O)c2ccc(OCCC(F)(F)F)nc2)cn1 | – |

— ChEMBL document CHEMBL2146409, “Phenethyl nicotinamides, a novel class of Na(V)1.7 channel blockers: structure and activity relationship” (Bioorg Med Chem Lett, 2012)
